Test results reported in ChEMBL document CHEMBL1773052, “3-Trifluoromethylquinoxaline N,N'-dioxides as anti-trypanosomatid agents. Identification of optimal anti-T. cruzi agents and mechanism of action studies” (J Med Chem, 2011).

Tests used:
Trypanosoma cruzi [1] = test: Antitrypanosomal activity against Trypanosoma cruzi Tulahuen 2 epimastigotes assessed as growth inhibition at 25 uM after 5 days relative to control; assay type: functional; settings: Tulahuen 2, 120 h, read-out: GI
Outline: (§1)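 Epimastigotes grown axenically at 28 °C in BHI-tryptose + 5% FBS; a 10-day stationary culture was inoculated to 1 × 10⁶ cells/mL. Drug added from DMSO stock, final DMSO ≤0.4%, vehicle control. A600 read daily. PGI on day 5 corrects for day-0 absorbance, relative to control. […] Three independent experiments.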

Trypanosoma cruzi [2] = test: Antitrypanosomal activity against Trypanosoma cruzi Tulahuen 2 epimastigotes assessed as growth inhibition after 5 days; assay type: functional; settings: Tulahuen 2, 120 h, read-out: ID50; outline: as §1
[3] = Selectivity index, ratio of ID50 for mouse J774 cells to ID50 for Trypanosoma cruzi Tulahuen 2 epimastigotes; assay type: toxicity, cell-based; settings: J774 cells versus Trypanosoma cruzi Tulahuen 2 epimastigotes, read-out: Selectivity Index
[4] = Cytotoxicity against mouse J774 cells; assay type: cell-based; settings: read-out: ID50 (the source's name)

| Compound | inhibition of growth at 25 µM (Trypanosoma cruzi [1]) | IC50 (Trypanosoma cruzi [2]) | selectivity ratio [3] | CC50 [4] |
| --- | --- | --- | --- | --- |
| O=C(c1ccccc1)c1c(C(F)F)[n+]([O-])c2cc(Cl)c(Cl)cc2[n+]1[O-] | 100% | 4.7 µM | – | – |
| CC(C)C(=O)c1c(C(F)(F)F)[n+]([O-])c2ccccc2[n+]1[O-] | 100% | > 2.5 µM | – | – |
| Cc1c(Cc2ccccc2)[n+]([O-])c2ccc(Cl)cc2[n+]1[O-] | 0% | – | – | – |
| CC(=O)c1c(C)[n+]([O-])c2ccccc2[n+]1[O-] [MEQUINDOX] | 29% | – | – | – |
| Cc1cc2c(cc1C)[n+]([O-])c(C(=O)Nc1ccccc1)c(C)[n+]2[O-] | 16% | – | – | – |
| Cc1cc2c(cc1C)[n+]([O-])c(Cc1ccccc1)c(C)[n+]2[O-] | 0% | – | – | – |
| Cc1c(Cc2ccccc2)[n+]([O-])c2ccccc2[n+]1[O-] | 0% | – | – | – |
| O=C(c1cccs1)c1c(C(F)(F)F)[n+]([O-])c2cc(F)c(F)cc2[n+]1[O-] | 100% | 2.8 µM | – | – |
| O=C(c1ccco1)c1c(C(F)(F)F)[n+]([O-])c2cc(F)c(F)cc2[n+]1[O-] | 100% | 2.5 µM | – | – |
| COc1ccc2c(c1)[n+]([O-])c(C(F)(F)F)c(C(=O)c1ccccc1)[n+]2[O-] | 98% | 3.5 µM | – | – |
| Cc1ccc2c(c1)[n+]([O-])c(C(F)F)c(C(=O)c1ccccc1)[n+]2[O-] | 50.8% | 25 µM | – | – |
| CCOC(=O)c1c(-c2ccccc2)[n+]([O-])c2ccccc2[n+]1[O-] | 29% | – | – | – |
| CCOC(=O)c1c(-c2ccccc2)[n+]([O-])c2cc(C)ccc2[n+]1[O-] | 13% | – | – | – |
| O=C(c1cccc2ccccc12)c1c(C(F)(F)F)[n+]([O-])c2cc(F)c(F)cc2[n+]1[O-] | 100% | 3.9 µM | – | – |
| CCOC(=O)c1c(-c2ccccc2)[n+]([O-])c2cc(F)c(F)cc2[n+]1[O-] | 100% | 3.3 µM | – | – |
| O=C(c1ccc(Cl)cc1)c1c(C(F)(F)F)[n+]([O-])c2cc(F)c(F)cc2[n+]1[O-] | 100% | 2.5 µM | – | – |
| Cc1c(Cc2ccccc2)[n+]([O-])c2cc(Cl)c(Cl)cc2[n+]1[O-] | 24% | – | – | – |
| O=C(c1cccs1)c1c(C(F)(F)F)[n+]([O-])c2ccccc2[n+]1[O-] | 100% | 1.1 µM | 4.3 | 4.69 µM |
| Cc1c(C(=O)c2ccccc2)[n+]([O-])c2ccc(Cl)cc2[n+]1[O-] | 33% | – | – | – |
| Cc1ccc2c(c1)[n+]([O-])c(C(F)(F)F)c(C(=O)c1ccccc1)[n+]2[O-] | 99% | 1.3 µM | – | – |
| COc1ccc2c(c1)[n+]([O-])c(C(F)F)c(C(=O)c1ccccc1)[n+]2[O-] | 100% | 10 µM | – | – |

| Compound | inhibition of growth at 25 µM (Trypanosoma cruzi [1]) | IC50 (Trypanosoma cruzi [2]) | selectivity ratio [3] | CC50 [4] |
| --- | --- | --- | --- | --- |
| O=C(c1ccccc1)c1c(C(F)(F)F)[n+]([O-])c2cc(Cl)ccc2[n+]1[O-] | 90% | 3 µM | – | – |
| CCOC(=O)c1c(C)[n+]([O-])c2cc(Cl)c(Cl)cc2[n+]1[O-] | 32% | – | – | – |
| Cc1ccccc1NC(=O)c1c(C)[n+]([O-])c2ccccc2[n+]1[O-] | 21% | – | – | – |
| O=C(c1ccco1)c1c(C(F)(F)F)[n+]([O-])c2ccc(C(F)(F)F)cc2[n+]1[O-] | 100% | 4.8 µM | – | – |
| CCC(=O)c1c(C(F)(F)F)[n+]([O-])c2cc(Cl)c(Cl)cc2[n+]1[O-] | 100% | 0.78 µM | – | – |
| COC(=O)c1c(C)[n+]([O-])c2cc(C)c(C)cc2[n+]1[O-] | 10% | – | – | – |
| Cc1ccc2c(c1)[n+]([O-])c(C)c(C(=O)c1ccccc1)[n+]2[O-] | 8% | – | – | – |
| Cc1cc2c(cc1C)[n+]([O-])c(C(F)(F)F)c(C(=O)c1ccccc1)[n+]2[O-] | 72% | 1.4 µM | – | – |
| CC(=O)c1c(C)[n+]([O-])c2cc(Cl)c(Cl)cc2[n+]1[O-] | 60% | 18.4 µM | – | – |
| COc1ccc2c(c1)[n+]([O-])c(C)c(C(=O)c1ccccc1)[n+]2[O-] | 9% | – | – | – |
| O=C(c1c(C(F)(F)F)[n+]([O-])c2ccccc2[n+]1[O-])N1CCN(c2ccc(Cl)cc2)CC1 | 100% | 0.79 µM | 10.4 | 8.25 µM |
| O=C(c1ccccc1)c1c(C(F)F)[n+]([O-])c2cc(F)ccc2[n+]1[O-] | 100% | 6.3 µM | – | – |
| CC(=O)c1c(C(F)(F)F)[n+]([O-])c2ccccc2[n+]1[O-] | 100% | 3 µM | 2.8 | 8.55 µM |
| CCOC(=O)c1c(-c2ccccc2)[n+]([O-])c2cc(OC)ccc2[n+]1[O-] | 0% | – | – | – |
| O=C(c1cccc2ccccc12)c1c(C(F)(F)F)[n+]([O-])c2ccccc2[n+]1[O-] | 100% | 1.4 µM | 5.5 | 7.92 µM |
| Cc1c(C(=O)c2ccccc2)[n+]([O-])c2ccccc2[n+]1[O-] | 19% | – | – | – |
| Cc1ccccc1NC(=O)c1c(C)[n+]([O-])c2cc(Cl)c(Cl)cc2[n+]1[O-] | 49% | – | – | – |
| Cc1c(C(=O)NC(C)(C)C)[n+]([O-])c2cc(Cl)c(Cl)cc2[n+]1[O-] | 28% | – | – | – |
| CCOC(=O)c1c(C)[n+]([O-])c2cc(C)c(C)cc2[n+]1[O-] | 1% | – | – | – |
| CCOC(=O)c1c(-c2ccccc2)[n+]([O-])c2cc(Cl)ccc2[n+]1[O-] | 88% | 12.5 µM | – | – |
| O=C(c1ccc(Cl)cc1)c1c(C(F)(F)F)[n+]([O-])c2ccccc2[n+]1[O-] | 100% | 1.6 µM | 5.3 | 8.5 µM |

| Compound | inhibition of growth at 25 µM (Trypanosoma cruzi [1]) | IC50 (Trypanosoma cruzi [2]) | selectivity ratio [3] | CC50 [4] |
| --- | --- | --- | --- | --- |
| O=C(c1c(C(F)(F)F)[n+]([O-])c2ccccc2[n+]1[O-])N1CCN(c2ccccc2)CC1 | 100% | 0.76 µM | 12.5 | 9.51 µM |
| CCOC(=O)c1c(-c2ccccc2)[n+]([O-])c2cc(C)c(C)cc2[n+]1[O-] | 0% | – | – | – |
| CC(C)C(=O)c1c(C(F)(F)F)[n+]([O-])c2cc(Cl)c(Cl)cc2[n+]1[O-] | 100% | 1.4 µM | – | – |
| Cc1cc2c(cc1C)[n+]([O-])c(C(=O)Nc1ccccc1C)c(C)[n+]2[O-] | 12% | – | – | – |
| CC(C)C(=O)c1c(C(F)(F)F)[n+]([O-])c2cc(F)c(F)cc2[n+]1[O-] | 23.6% | – | < 0.5 | 11.5 µM |
| Cc1c(C(=O)c2ccccc2)[n+]([O-])c2cc(Cl)c(Cl)cc2[n+]1[O-] | 91% | 11.8 µM | – | – |
| O=C(c1ccccc1)c1c(C(F)F)[n+]([O-])c2ccccc2[n+]1[O-] | 35.8% | – | – | – |
| Cc1c(C(=O)Nc2ccccc2)[n+]([O-])c2cc(Cl)c(Cl)cc2[n+]1[O-] | 61% | – | – | – |
| O=C(c1ccccc1)c1nc2ccccc2nc1C(F)(F)F | 49% | – | – | – |
| CC(=O)c1c(C)[n+]([O-])c2cc(C)c(C)cc2[n+]1[O-] | 2% | – | – | – |
| Cc1cc2c(cc1C)[n+]([O-])c(C(=O)NC(C)(C)C)c(C)[n+]2[O-] | 0% | – | – | – |
| Cc1cc2c(cc1C)[n+]([O-])c(C(=O)c1ccccc1)c(C)[n+]2[O-] | 3% | – | – | – |
| COC(=O)c1c(C)[n+]([O-])c2cc(Cl)c(Cl)cc2[n+]1[O-] | 66% | – | – | – |
| CC(C)(C)C(=O)c1nc2ccccc2nc1C(F)(F)F | 43% | – | – | – |
| CC(C)(C)C(=O)c1c(C(F)(F)F)[n+]([O-])c2ccccc2[n+]1[O-] | 26% | – | < 0.3 | 8.7 µM |
| CCC(=O)c1c(C(F)(F)F)[n+]([O-])c2cc(F)c(F)cc2[n+]1[O-] | 100% | 0.5 µM | – | – |
| O=C(c1ccccc1)c1c(C(F)(F)F)[n+]([O-])c2cc(Cl)c(Cl)cc2[n+]1[O-] | 100% | 2.4 µM | – | – |
| O=C(c1ccccc1)c1c(C(F)F)[n+]([O-])c2cc(Cl)ccc2[n+]1[O-] | 100% | 6.4 µM | – | – |
| O=C(c1ccco1)c1c(C(F)(F)F)[n+]([O-])c2cc(C(F)(F)F)ccc2[n+]1[O-] | 100% | 5 µM | – | – |
